Rows were chosen to be rich in hits. Some 3.6% of all compounds tested hit in one or more screens of this group.
DNA FID counter = fluorescent intercalator displacement, NS3 helicase counter-screen | inhibition, % at 7.9 µM | AID 1845 | DNA fluorescent intercalator displacement, fluorescence | actives 0.17% (n = 290,000); in the data active = inhibition above about 37%;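 also: 0% = vehicle and 100% = reference compound; higher means more ethidium bromide displaced from hairpin DNA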
GRIN3A LBD mod = modulates the human NR3A ligand-binding domain; AID 1259313; actives 2.5% (n = 340,000); Tm shift relative to glycine control, % at 25 µM; NR3A LBD differential scanning fluorimetry, Tm shift; 0% = protein alone, 100% = glycine-bound protein;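 active = melting temperature shift of at least 10% of the positive control shift, at one fixed dose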
HCV NS3 hel inh = blocks Hepatitis C virus NS3 helicase unwinding; NS3 helicase DNA unwinding, Cy5 molecular beacon fluorescence; inhibition, % at 10.9 µM; actives 0.56% (n = 290,000); AID 1800;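 active = inhibition above the mean of all tested compounds plus 3 SD, set per campaign, cut at about 35% in these data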;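 also: 0% = DMSO wells and 100% = thioflavine S control wells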
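Measured by: Cy5 fluorescence, 0 and 60 min reads / Assay system: NS3 helicase fragment of HCV / Control set: low DMSO, high thioflavine S at 110 µM / Times: 1 h reaction at 25 °C, ATP-initiated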
EBNA-1 inhibitor = blocks EBNA-1 binding to DNA | EBNA-1 DNA binding, fluorescence polarization | inhibition, % at 14.8 µM | actives 0.34% (n = 300,000) | AID 1950; in the data active = inhibition above about 28%
FGF22 binding = binders of recombinant human FGF22 by thermal shift; Q9HCT0; AID 651658; actives 1.5% (n = 340,000); activity (Tm shift, normalised), % at 9.99 µM; SYPRO orange fluorescence; percent of sucrose octasulfate shift, DMSO zero;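 active = mean Tm shift, scaled 0 neutral to 100 positive control, at about 1.3% or above, every replicate too, limit read from the data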
Target sequence (Q9HCT0 whole entry, looked up): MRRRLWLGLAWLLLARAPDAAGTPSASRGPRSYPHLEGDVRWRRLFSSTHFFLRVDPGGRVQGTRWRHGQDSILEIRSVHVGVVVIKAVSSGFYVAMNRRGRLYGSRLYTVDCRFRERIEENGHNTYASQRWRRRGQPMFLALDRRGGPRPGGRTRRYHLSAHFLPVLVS
ZTA DNA inh = counter-screen for EBNA-1 inhibitors: inhibitors of Epstein-Barr virus ZTA; P03206; ZTA-DNA binding, fluorescence polarization; inhibition, % at 11 µM; actives 0.15% (n = 320,000); in the data active = inhibition above about 33%
Target sequence (P03206 whole entry, looked up): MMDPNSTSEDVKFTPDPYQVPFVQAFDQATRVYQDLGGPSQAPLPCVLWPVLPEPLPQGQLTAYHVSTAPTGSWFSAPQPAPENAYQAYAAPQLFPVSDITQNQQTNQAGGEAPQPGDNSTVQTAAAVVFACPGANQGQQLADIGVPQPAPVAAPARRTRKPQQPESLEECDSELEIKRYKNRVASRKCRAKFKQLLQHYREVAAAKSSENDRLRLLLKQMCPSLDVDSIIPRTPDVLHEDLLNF
* marks the source's active call; other numbers are inactive results; · = not tested or not shown.

SMILES	DNA FID counter	GRIN3A LBD mod	HCV NS3 hel inh	EBNA-1 inhibitor	FGF22 binding	ZTA DNA inh
Cc1ccc(-n2c(C)cc(/C=N/NC(=O)c3ccncc3)c2C)cc1	-8	-2	12	3	·	6
Cc1noc(C)c1S(=O)(=O)Nc1ccc2c(c1)C(=O)N([C@H](C)CO)C[C@@H](C)[C@@H](CN(C)Cc1ccccc1)O2	·	·	·	·	0	·
CCCOc1ccc(C(=O)NNC(=S)NC(=O)c2cc(-c3ccccc3)nc3ccccc23)cc1	-6	18*	-17	-19	·	5
CC(=O)Nc1ccc(-c2csc(Nc3cccc(C)n3)n2)cc1	-6	26*	-22	·	1	·
Nc1ncc(Br)cc1S(=O)(=O)NCCC(=O)Nc1cccc(Cl)c1	0	23*	-10	-9	0	-11
COc1ccc(C(=O)Nc2ccc3c(c2)C(=O)N(C)C[C@H](OC)[C@H](C)CN[C@@H](C)CO3)cc1	·	·	·	·	0	·
C[C@H](CO)N1C[C@H](C)[C@H](CN(C)Cc2ccc(-c3ccccc3)cc2)Oc2ccc(NC(=O)Nc3cccc4ccccc34)cc2C1=O	·	·	·	·	-1	·
O=C(C[C@H]1CC[C@H]2[C@@H](COC[C@H](O)CN2C(=O)c2ccncc2)O1)NC1Cc2ccccc2C1	·	·	·	·	0	·
CCN(CC)CC(=O)Nc1cc(N(C)C)nc2ccccc12	49*	-2	-7	-15	0	-8
C[C@H](CO)N1C[C@H](C)[C@H](CN(C)Cc2cccc(C(F)(F)F)c2)Oc2ncc(C#CCN(C)C)cc2C1=O	·	·	·	·	0	·
O=C(NCC[C@H]1CC[C@@H](NS(=O)(=O)c2cccc(F)c2)[C@H](CO)O1)c1cnccn1	·	·	·	·	0	·
CC(C)C[C@@H](CN1CCCC1CN1C(=S)NC[C@@H]1Cc1ccc(O)cc1)N1C[C@H](Cc2ccccc2)N(CC2CCCCC2)C1=S (stereo partly specified)	·	9	·	·	0	·
CS(=O)(=O)N1CC2(C1)[C@H](c1ccccc1)[C@@H](CO)N2C(=O)C1CCC1	·	·	·	·	0	·
C[C@@H]1CN([C@H](C)CO)C(=O)c2cc(NC(=O)c3ccccc3)ccc2O[C@@H](C)CCCCO[C@H]1CN(C)C(=O)CCC(F)(F)F	·	·	·	·	0	·
COc1ccccc1Oc1ccc2c(c1)C(=O)N(CC1CCCO1)C2=O (stereo unspecified)	-28	12*	-10	6	0	11
CC1(C)CC(=O)C=C(NC2CCCCCC2)C1	-7	11*	9	0	·	1
COc1ccc(NC(=O)N(C)C[C@H]2OCCCC[C@H](C)Oc3ccc(N(C)C)cc3C(=O)N([C@@H](C)CO)C[C@@H]2C)cc1	·	·	·	·	-1	·
C[C@@H]1CN([C@H](C)CO)C(=O)c2cc(/C=C/c3ccccc3)cnc2O[C@H]1CN(C)Cc1cccnc1	·	·	·	·	0	·
O=[N+]([O-])c1ccc(/C=C/c2ccc3ccccc3n2)cc1	-4	-3	1	-8	0	-13
Oc1[nH]c(=S)sc1C=C1N=c2ccccc2=N1	7	18*	-10	-1	0	-4
O=C(C[C@@H]1C=C[C@@H](NC(=O)C2CCOCC2)[C@@H](CO)O1)NCC1CCCCC1	·	·	·	·	0	·
O=C(N=Nc1c(O)[nH]c2ccc(Br)cc12)c1cc(-c2cccc3ccccc23)n[nH]1	1	16*	-2	-6	0	-21
Cn1nnnc1SCC(=O)N(C1CCCCC1)C1CCS(=O)(=O)C1 (stereo unspecified)	6	0	2	5	43*	16
COc1ccc(Nc2nc(N)c([N+](=O)[O-])c(NC3CCCCC3)n2)cc1	-7	11*	-48	-6	0	-8
Cc1nnc(NC(=O)c2ccc(F)c(S(=O)(=O)N3CCCCC3)c2)s1	-17	16*	9	4	0	13
SMILES	DNA FID counter	GRIN3A LBD mod	HCV NS3 hel inh	EBNA-1 inhibitor	FGF22 binding	ZTA DNA inh
CC(C)CC#Cc1cnc2c(c1)C(=O)N([C@@H](C)CO)C[C@@H](C)[C@H](CN(C)Cc1cncnc1)O2	·	·	·	·	0	·
CCCc1cn(CC[C@H]2CC[C@H](NC(=O)C3CCCC3)[C@@H](CO)O2)nn1	·	·	·	·	-1	·
Cc1ccc(-c2nnn(CC(=O)Nc3ccc(S(=O)(=O)N4CCC(C)CC4)cc3)n2)cc1	5	55*	-15	11	·	12
N#Cc1ccccc1COc1ccc(/C=C/C(=O)O)cc1	-24	-2	25	-1	43*	-26
O=S(=O)(/N=C(/Nc1nc2ccccc2s1)c1ccccc1)c1ccc(F)cc1	·	-1	·	·	·	·
Nc1nc(SCc2ccc(Br)cc2)c2ncn(C3OC(CO)C(O)C3O)c2n1 (stereo unspecified)	·	2	·	·	44*	·
O=C1/C(=C/c2ccccn2)SC(=S)N1CCc1ccccc1	-7	0	-4	7	1.6*	-7
COc1cc(/C=N/N2CCOCC2)ccc1OC(=O)c1ccco1	-16	-1	-6	0	43*	-5
c1ccc(Cn2c(NCc3ccccn3)nc3ccccc32)cc1	-2	-1	11	8	43*	-33
CNCc1sccc1C	4	2	10	8	43*	8
Cc1cnc2cc(Cl)c(Cl)cc2n1	-1	579*	-4	-18	·	10
CCCN(C)C[C@@H]1OCCCC[C@@H](C)Oc2ccc(NS(=O)(=O)c3c(C)noc3C)cc2C(=O)N([C@@H](C)CO)C[C@@H]1C	·	·	·	·	1	·
CC(C)NC(=O)Nc1ccc2c(c1)C(=O)N([C@H](C)CO)C[C@H](C)[C@H](CN(C)S(=O)(=O)c1cn(C)cn1)O2	·	·	·	·	0	·
COc1cc(/C=N/NS(=O)(=O)c2ccc(C)cc2)ccc1OCc1ccc(C(=O)O)cc1	-32	-19	15	14	·	16
COc1cccc(NC(=O)c2ccc(NCCCN3CCC(C)CC3)c([N+](=O)[O-])c2)c1	26	-1	-7	-12	0	-5
COCCn1c(SCCCC(=O)c2ccc(Br)cc2)nnc1-c1ccncc1	-34	8	1	10	·	-12
CCCN(C)C[C@H]1OCCCC[C@H](C)Oc2ccc(NS(=O)(=O)c3ccc(C)cc3)cc2C(=O)N([C@@H](C)CO)C[C@@H]1C	·	·	·	·	0	·
Cc1ccc(C)c(-n2c(SCC(=O)N3CCC(C(=O)O)CC3)nnc2-c2cccc(Cl)c2)c1	-46	-1	22	2	44*	20
COc1ccc2c3c(n(C)c2c1)[C@@H](CO)N(C(C)=O)CC31CN(C(=O)c2cnccn2)C1	·	·	·	·	0	·
CC(=O)Nc1ccc2c(COC(=O)CC3Sc4ccccc4NC3=O)cc(=O)oc2c1 (stereo unspecified)	-1	-2	20	3	43*	1

Assay outcomes as filed in PubChem BioAssay.
